# Measurements gathered from unrelated publications.
# Each line is one published result; the experiments were not run side by side.
# Melanocortin receptor 5: Melanocortin receptor 5 (Mus musculus, UniProt P41149)
# Ppara: Peroxisome proliferator-activated receptor alpha (Ppara, Mus musculus, UniProt P23204)
# GRM4: Metabotropic glutamate receptor 4 (GRM4, Homo sapiens, UniProt Q14833)
SMILES,target,observed,action,technique,EC50 [µM]
O=C(Nc1ccc(N2C(=O)c3ccccc3C2=O)c(Cl)c1)c1ncccc1Cl,"Metabotropic glutamate receptor 1 (GRM1, Homo sapiens, UniProt Q13255)",calcium signal,positive allosteric modulator,,1.26
CSCC[C@H](N)C(=O)NCC(=O)N[C@@H](Cc1c[nH]cn1)C(=O)N[C@@H](Cc1ccccc1)C(=O)N[C@@H](CCCNC(=N)N)C(=O)N[C@@H](Cc1c[nH]c2ccccc12)C(=O)O,Melanocortin receptor 5,reporter gene,agonist,,4.43
Cc1nc(-c2ccc(C(F)(F)F)cc2)sc1C(=O)NCc1ccc(OC(C)(C)C(=O)O)cc1,Ppara,reporter gene,agonist,luciferase,0.098
COC(=O)c1ccc(-n2c(C)cc(C(=O)CSc3ccc(NC(C)=O)cc3)c2C)cc1,GRM4,calcium signal,positive allosteric modulator,,3.31
CC(C)(Oc1ccc(C(=O)c2ccc(Cl)cc2)cc1)C(=O)O,Ppara,reporter gene,agonist,luciferase,35.8
CCN(C(=O)C1CCN(S(=O)(=O)c2ccc3[nH]ncc3c2)CC1)[C@H](C)c1ccccc1,"Muscarinic acetylcholine receptor M4 (CHRM4, Homo sapiens, UniProt P08173)",calcium signal,agonist,,> 30
CCCC[C@H](NC(=O)[C@@H](NC(=O)[C@@H](N)Cc1ccc(O)cc1)C(C)C)C(=O)NCC(=O)N[C@@H](Cc1c[nH]cn1)C(=O)N[C@@H](Cc1ccccc1)C(=O)N[C@@H](CCCN=C(N)N)C(=O)N[C@@H](Cc1c[nH]c2ccccc12)C(=O)N[C@@H](CC(=O)O)C(=O)N[C@@H](CCCN=C(N)N)C(=O)N[C@@H](Cc1ccccc1)C(=O)NCC(=O)O,Melanocortin receptor 5,reporter gene,agonist,,0.14
COc1ccc(-c2nsc(NC(=O)[C@@H]3C[C@H]3C)c2C)cc1,GRM4,calcium signal,agonist,,> 25
N=C(N)NCCC[C@H](NC(=O)[C@@H](N)CC(=O)O)C(=O)N[C@@H](Cc1ccccc1)C(=O)NCC(=O)O,Melanocortin receptor 5,reporter gene,agonist,,> 100
C[C@@H]1NC(=O)[C@H](CCCNC(=N)N)NC(=O)[C@H](Cc2ccccc2)NC(=O)[C@H](Cc2ccccc2)NC(=O)[C@H](CCCNC(=N)N)NC(=O)[C@@H]2CCCN2C(=O)[C@H]2CCCN2C(=O)[C@H](Cc2ccccc2)NC1=O,Melanocortin receptor 5,reporter gene,agonist,,> 100
